# Assay results as given in ChEMBL document CHEMBL1157032, “Synthesis and antimicrobial activity of novel pyrazolo[3,4-d]pyrimidin derivatives” (2010).
# The source made the active and inactive calls. The rule behind the calls is not given here.
# What was measured:
# Assay type in all cases: functional
# Aspergillus niger [1] = experiment: Antimicrobial activity against Aspergillus niger MTCC 1781 after 48 hrs; conditions: MTCC 1781, 48 h
# In short: (§1)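 Fungal spore suspensions in sterile distilled water were adjusted to 10⁶ cfu/mL, and 0.1 mL was spread on Sabouraud dextrose agar. 6 mm wells were filled with 0.1 mL of compound dilution in DMSO (1% DMSO; DMSO-only control). Plates were incubated 48 h at 28 ± 0.2 °C, and inhibition zones were measured in mm. MIC was the lowest concentration completely inhibiting growth.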
# Staphylococcus aureus [2] = experiment: Antimicrobial activity against Staphylococcus aureus MTCC 96 after 24 hrs; conditions: MTCC 96, 24 h
# In short: (§2)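 Agar well diffusion on Mueller Hinton agar seeded with 0.1 mL of a 10⁵ cfu/mL bacterial suspension in 0.85% sterile saline. 6 mm wells received 0.1 mL of each compound dilution in DMSO (1% DMSO; DMSO alone as control). Plates were incubated 24 h at 37 ± 0.5 °C. Read-out was zone of inhibition in mm. MIC was taken as the lowest concentration giving complete growth inhibition.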
# Bacillus subtilis [3] = experiment: Antimicrobial activity against Bacillus subtilis MTCC 1789 after 24 hrs; conditions: MTCC 1789, 24 h; in short: as §2
# Candida albicans [4] = experiment: Antimicrobial activity against Candida albicans MTCC 227 at MIC after 48 hrs by agar diffusion method; in short: as §1
# Aspergillus niger [5] = experiment: Antimicrobial activity against Aspergillus niger MTCC 1781 at MIC after 48 hrs by agar diffusion method; in short: as §1
# Trichoderma viride [6] = experiment: Antimicrobial activity against Trichoderma viride MTCC 167 after 48 hrs; conditions: MTCC 167, 48 h; in short: as §1
# Aspergillus flavus [7] = experiment: Antimicrobial activity against Aspergillus flavus MTCC 2501 at MIC after 48 hrs by agar diffusion method; in short: as §1
# Staphylococcus aureus [8] = experiment: Antimicrobial activity against Staphylococcus aureus MTCC 96 at MIC after 24 hrs by agar diffusion method; in short: as §2
# Trichoderma viride [9] = experiment: Antimicrobial activity against Trichoderma viride MTCC 167 at MIC after 48 hrs by agar diffusion method; in short: as §1
# Penicillium chrysogenum [10] = experiment: Antimicrobial activity against Penicillium chrysogenum MTCC 1996 after 48 hrs; conditions: MTCC 1996, 48 h; in short: as §1
# Priestia megaterium [11] = experiment: Antimicrobial activity against Bacillus megaterium MTCC 1684 after 24 hrs; conditions: MTCC 1684, 24 h; in short: as §2
# Serratia marcescens [12] = experiment: Antimicrobial activity against Serratia marcescens MTCC 86 after 24 hrs; conditions: MTCC 86, 24 h; in short: as §2
# Serratia marcescens [13] = experiment: Antimicrobial activity against Serratia marcescens MTCC 86 at MIC after 24 hrs by agar diffusion method; in short: as §2
# Pseudomonas aeruginosa = experiment: Antimicrobial activity against Pseudomonas aeruginosa MTCC 2488 after 24 hrs; conditions: MTCC 2488, 24 h; in short: as §2
# Bacillus subtilis [14] = experiment: Antimicrobial activity against Bacillus subtilis MTCC 1789 at MIC after 24 hrs by agar diffusion method; in short: as §2
# Candida albicans [15] = experiment: Antimicrobial activity against Candida albicans MTCC 227 after 48 hrs; conditions: MTCC 227, 48 h; in short: as §1
# Klebsiella pneumoniae [16] = experiment: Antimicrobial activity against Klebsiella pneumoniae NCIM 2957 after 24 hrs; conditions: NCIM 2957, 24 h; in short: as §2
# Escherichia coli [17] = experiment: Antimicrobial activity against Escherichia coli MTCC 1650 after 24 hrs; conditions: MTCC 1650, 24 h; in short: as §2
# Penicillium chrysogenum [18] = experiment: Antimicrobial activity against Penicillium chrysogenum MTCC 1996 at MIC after 48 hrs by agar diffusion method; in short: as §1
# Priestia megaterium [19] = experiment: Antimicrobial activity against Bacillus megaterium MTCC 1684 at MIC after 24 hrs by agar diffusion method; in short: as §2
# Escherichia coli [20] = experiment: Antimicrobial activity against Escherichia coli MTCC 1650 at MIC after 24 hrs by agar diffusion method; in short: as §2
# Proteus vulgaris [21] = experiment: Antimicrobial activity against Proteus vulgaris MTCC 1771 after 24 hrs; conditions: MTCC 1771, 24 h; in short: as §2
# Aspergillus flavus [22] = experiment: Antimicrobial activity against Aspergillus flavus MTCC 2501 after 48 hrs; conditions: MTCC 2501, 48 h; in short: as §1
# Klebsiella pneumoniae [23] = experiment: Antimicrobial activity against Klebsiella pneumoniae NCIM 2957 at MIC after 24 hrs by agar diffusion method; in short: as §2
# Proteus vulgaris [24] = experiment: Antimicrobial activity against Proteus vulgaris MTCC 1771 at MIC after 24 hrs by agar diffusion method; in short: as §2
Structure (SMILES),MIC (Aspergillus niger [1]),MIC (Staphylococcus aureus [2]),MIC (Bacillus subtilis [3]),inhibition zone (IZ) (Candida albicans [4]),inhibition zone (IZ) (Aspergillus niger [5]),MIC (Trichoderma viride [6]),inhibition zone (IZ) (Aspergillus flavus [7]),inhibition zone (IZ) (Staphylococcus aureus [8]),inhibition zone (IZ) (Trichoderma viride [9]),MIC (Penicillium chrysogenum [10]),MIC (Priestia megaterium [11]),MIC (Serratia marcescens [12]),inhibition zone (IZ) (Serratia marcescens [13]),MIC (Pseudomonas aeruginosa),inhibition zone (IZ) (Bacillus subtilis [14]),MIC (Candida albicans [15]),MIC (Klebsiella pneumoniae [16]),MIC (Escherichia coli [17]),inhibition zone (IZ) (Penicillium chrysogenum [18]),inhibition zone (IZ) (Priestia megaterium [19]),other results
Nc1n[nH]c2nc3scc(-c4cc(Cl)c(Cl)cc4O)n3c(=O)c12,250 µg/mL,50 µg/mL,50 µg/mL,10 mm,11 mm,250 µg/mL,18 mm,inactive,22 mm,250 µg/mL,50 µg/mL,50 µg/mL,inactive,50 µg/mL,inactive,250 µg/mL,50 µg/mL,50 µg/mL,23 mm,inactive,inhibition zone (IZ) (Escherichia coli [20]): 12 mm; MIC (Proteus vulgaris [21]): 50 µg/mL; MIC (Aspergillus flavus [22]): 250 µg/mL
Nc1n[nH]c2nc3scc(-c4ccc(Br)cc4)n3c(=O)c12,250 µg/mL,50 µg/mL,50 µg/mL,10 mm,10 mm,250 µg/mL,10 mm,18 mm,27 mm,250 µg/mL,50 µg/mL,50 µg/mL,inactive,50 µg/mL,inactive,250 µg/mL,50 µg/mL,50 µg/mL,15 mm,inactive,inhibition zone (IZ) (Klebsiella pneumoniae [23]): inactive; inhibition zone (IZ) (Proteus vulgaris [24]): inactive; inhibition zone (IZ) (Escherichia coli [20]): 14 mm; MIC (Proteus vulgaris [21]): 50 µg/mL; MIC (Aspergillus flavus [22]): 250 µg/mL
Nc1n[nH]c2nc3scc(-c4cc(Cl)cc(I)c4O)n3c(=O)c12,250 µg/mL,50 µg/mL,50 µg/mL,inactive,inactive,250 µg/mL,inactive,16 mm,21 mm,250 µg/mL,50 µg/mL,50 µg/mL,inactive,50 µg/mL,14 mm,250 µg/mL,50 µg/mL,50 µg/mL,14 mm,inactive,inhibition zone (IZ) (Escherichia coli [20]): inactive; MIC (Proteus vulgaris [21]): 50 µg/mL; MIC (Aspergillus flavus [22]): 250 µg/mL
Cc1cc(-c2csc3nc4[nH]nc(N)c4c(=O)n23)c(O)cc1Cl,250 µg/mL,50 µg/mL,50 µg/mL,17 mm,9 mm,250 µg/mL,12 mm,inactive,27 mm,250 µg/mL,50 µg/mL,50 µg/mL,inactive,50 µg/mL,inactive,250 µg/mL,50 µg/mL,50 µg/mL,32 mm,inactive,inhibition zone (IZ) (Escherichia coli [20]): 12 mm; MIC (Proteus vulgaris [21]): 50 µg/mL; MIC (Aspergillus flavus [22]): 250 µg/mL
